Rows were chosen to be rich in hits. Some 0.99% of all compounds tested hit in one or more screens of this group.
STK33 inh: inhibitors of purified STK33 kinase, primary screen, biochemical, ADP-Glo luminescence, homogeneous, cell-free | inhibition, % at 10 µM | Serine/threonine-protein kinase 33 (Homo sapiens), Q9BYT3 | MBP phosphorylation | 0.073% of 320,000 active;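 active = inhibition at or above 25%, using the most active replicate where run in duplicate; inactive = inhibition below 25%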
Target sequence (Q9BYT3 whole entry, looked up): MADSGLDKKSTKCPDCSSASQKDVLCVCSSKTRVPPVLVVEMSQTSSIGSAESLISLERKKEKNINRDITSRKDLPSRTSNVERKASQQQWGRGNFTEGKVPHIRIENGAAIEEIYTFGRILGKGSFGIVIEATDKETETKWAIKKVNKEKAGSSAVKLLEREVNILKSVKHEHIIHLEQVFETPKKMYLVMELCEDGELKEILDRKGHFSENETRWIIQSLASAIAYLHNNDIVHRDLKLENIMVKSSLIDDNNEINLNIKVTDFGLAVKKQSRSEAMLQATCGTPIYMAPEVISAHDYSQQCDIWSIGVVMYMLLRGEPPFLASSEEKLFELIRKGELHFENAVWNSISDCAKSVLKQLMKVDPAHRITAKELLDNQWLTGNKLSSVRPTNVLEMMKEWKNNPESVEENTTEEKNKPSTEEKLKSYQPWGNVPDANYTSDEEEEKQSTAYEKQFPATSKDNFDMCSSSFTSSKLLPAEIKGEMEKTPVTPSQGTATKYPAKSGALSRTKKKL
GSK3B inh: human GSK3beta kinase inhibitors, primary screen, biochemical, cell-free homogeneous, HTS; Glycogen synthase kinase-3 beta (Homo sapiens), P49841; GST-GSK3beta kinase, ADP-Glo luminescence, 60 min; stronger effect = lower value; activity score (negative = inhibition), % at 10 µM; 0.038% of 300,000 active; AID 2097, 2009;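 active = more than half of replicate wells score below -50%, meaning over 50% inhibition versus plate controls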;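 also: 0% = median DMSO wells and -100% = median GW8510 positive control wells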
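Assay system: GST-fused GSK3beta enzyme, cell-free / Medium: Tris pH 7.5 buffer with MgCl2, DTT, BSA, heparin / Also added: peptide substrate plus 25 µM ATP (final) / Compound: 10 µM single point / Timing: kinase reaction with compound 60 min at room temperature / Detection: ADP-Glo luminescence / Benchmarks: DMSO neutral wells and GW8510 at 20 µM as positive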
DYRK1A inh: rat Dyrk1A kinase inhibitors, primary screen, biochemical, single point, plate reader; Dual specificity tyrosine-phosphorylation-regulated kinase 1A (Rattus norvegicus), Q63470; ADP-Glo luminescence, NFATc1 peptide; inhibition, % at 12.5 µM; 0.43% of 310,000 active; in the data active = inhibition above about 50%;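 also: plate controls were vehicle with enzyme for no effect and no enzyme for full effect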
GSK3 alpha inh: blockers of GSK3A enzyme activity – biochemical, luminescence, cell-free homogeneous, HTS, primary screen; Glycogen synthase kinase-3 alpha (Homo sapiens), P49840; 0.1% of 320,000 active; inhibition, % at 10 µM; AID 2650, 2010; GSK-3 alpha kinase, ADP-Glo luminescence, 60 min;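 active = more than half of replicates show inhibition above 20%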;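 also: GST-tagged GSK-3 alpha with peptide substrate and 25 µM ATP; 0% = DMSO neutral wells and 100% = GW8510 positive control wells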
AI-2 QS mod: Vibrio harveyi AI-2 quorum sensing modulators, primary screen, JMH597 strain, luminescence/OD600 ratio. 0.4% of 300,000 active. AID 2094, 2009. activity change, % at 7.5 µM. Vibrio harveyi JMH597 AI-2 luminescence/OD600 ratio, 9 h; stronger effect = lower value; strain lacks LuxN and CqsS sensors; 0 = neutral-control median; in the data active = activity change below about -75%, passing the limit was not always enough;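 also: luminescence divided by OD600 gain over 9 h not by final OD600 alone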
Rce1 inh: yeast Rce1p protease inhibitors, primary screen, biochemical, fluorescence, cell-free homogeneous; calls only; yeast membranes, quenched prenylated peptide cleavage fluorescence; 0.27% of 290,000 active; AID 2563, 2010;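 active = fall in fluorescence gain of 50% or more versus controls, with final raw signal at or below 3038400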;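 also: plate controls were neutral control wells for no effect and wells lacking membranes for full effect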
* marks the source's active call; other numbers are inactive results.

CCOc1cccc(-c2nn(-c3ccccc3)cc2/C=C(/C#N)C(=O)NCCCn2ccnc2)c1 was read as STK33 inh -1, GSK3B inh 2, DYRK1A inh -1, GSK3 alpha inh -2, AI-2 QS mod 11 and Rce1 inh active.
`Cc1ccc(NC(=O)OCc2cccs2)cc1` gave STK33 inh -5, GSK3B inh -4, GSK3 alpha inh 1, AI-2 QS mod -90* and Rce1 inh inactive.
`Nc1nc(NCCOCCO)nc(NCC2CCCO2)c1[N+](=O)[O-]` (stereo not drawn) gave STK33 inh -1, GSK3B inh -60*, DYRK1A inh -3, GSK3 alpha inh 60*, AI-2 QS mod 20 and Rce1 inh inactive.
Cc1cc(C)n2c(=O)c3ccc(Cl)cc3nc2c1C#N was read as STK33 inh 0, GSK3B inh 4, DYRK1A inh -3, GSK3 alpha inh -1, AI-2 QS mod -1 and Rce1 inh inactive.
Screening O=c1c2cc(Br)ccc2nc(-c2ccc([N+](=O)[O-])cc2)n1O returned STK33 inh -1, GSK3B inh 1, DYRK1A inh 10, GSK3 alpha inh -5 and AI-2 QS mod -167*.
CCN(c1cccc(C)c1)S(=O)(=O)c1c(C)[nH]c(C)c1C(=O)N1CCCCC1 was read as STK33 inh 2, GSK3B inh 2, DYRK1A inh 1, GSK3 alpha inh 1, AI-2 QS mod -7 and Rce1 inh inactive.
For Cc1ccc(NC(=O)OCc2cc(-c3ccccc3)on2)cc1 the results were STK33 inh -2, GSK3B inh -3, DYRK1A inh -1, GSK3 alpha inh -1, AI-2 QS mod -24 and Rce1 inh inactive.
Screening CCCCN(CCO)CCCC returned STK33 inh -1 and GSK3 alpha inh -4.
O=c1[nH]c(Nc2ccccc2Cl)cc2ccccc12 was read as STK33 inh -1, GSK3B inh -2, DYRK1A inh 9, GSK3 alpha inh -2, AI-2 QS mod 40 and Rce1 inh inactive.
`CN1CCN(CCCNC(=O)c2cc3c(=O)n(C)c4ccccc4c3s2)CC1` gave STK33 inh 3, GSK3B inh 0, DYRK1A inh 6, GSK3 alpha inh 3, AI-2 QS mod 28 and Rce1 inh active.
Screening CC(C)(C)c1csc(NC(=O)CSc2nc3ccccc3c(=O)[nH]2)n1 returned STK33 inh -1, GSK3B inh -4, DYRK1A inh -17, GSK3 alpha inh 9, AI-2 QS mod 55 and Rce1 inh inactive.
`N/C(=N\OC(=O)c1ccc(Cl)cc1Cl)c1ccccn1` gave STK33 inh 6, GSK3B inh -11, DYRK1A inh 8, GSK3 alpha inh 6, AI-2 QS mod 23 and Rce1 inh inactive.
Screening Cc1cc(C)c2c(c1)-c1cc(C)nn1C(c1ccc3c(c1)OCO3)N2 (stereo not drawn) returned STK33 inh -1, GSK3B inh -1, DYRK1A inh 1, GSK3 alpha inh 1, AI-2 QS mod 23 and Rce1 inh active.
For Cc1oc(-c2ccccc2F)nc1CS(=O)CC(=O)NCc1ccc(F)cc1 (stereo not drawn) the results were STK33 inh -1, GSK3B inh -3, DYRK1A inh 1, GSK3 alpha inh 2, AI-2 QS mod 18 and Rce1 inh inactive.
`Cc1ccc(NC(=O)c2cc(S(=O)(=O)Nc3ccc(C)cc3)cs2)cc1` gave STK33 inh 0, GSK3B inh -2, DYRK1A inh -1, GSK3 alpha inh -1, AI-2 QS mod -79* and Rce1 inh inactive.
Screening COc1ccccc1NC(=S)N/N=C/c1cccc(C)c1 returned STK33 inh -1, GSK3B inh 7, DYRK1A inh -1, GSK3 alpha inh -3, AI-2 QS mod 9 and Rce1 inh inactive.
CSc1nc(C)cc(-c2cc(C(=O)Nc3ccccc3)on2)n1 was read as STK33 inh 0, GSK3B inh 6, GSK3 alpha inh -3, AI-2 QS mod 22 and Rce1 inh inactive.
`CNC(=O)c1c[nH]c2ccc(S(=O)(=O)Nc3ccccc3F)cc2c1=O` gave STK33 inh 46*, GSK3B inh -1, DYRK1A inh -3, GSK3 alpha inh -2, AI-2 QS mod 2 and Rce1 inh inactive.
`CCCCOC(=O)C1=C(C)Nc2ncnn2C1c1cccc(OC)c1OC` (stereo not drawn) gave STK33 inh 0, GSK3B inh -4, DYRK1A inh 2, GSK3 alpha inh 85*, AI-2 QS mod 4 and Rce1 inh inactive.
O=S1(=O)CC=C(CSC(=S)NC2CCS(=O)(=O)C2)C1 (stereo not drawn) was read as STK33 inh 0, GSK3B inh 2, DYRK1A inh -2, GSK3 alpha inh 1, AI-2 QS mod -83* and Rce1 inh inactive.
`COc1ccc(C(C)C)cc1S(=O)(=O)NC1CCCC1` gave STK33 inh -1, GSK3B inh 1, DYRK1A inh 2, GSK3 alpha inh -1, AI-2 QS mod 27 and Rce1 inh inactive.
C#CCOCCOCCOCCNc1nc(N2CCN(C(=O)CCCCCCCCCCNC(=O)[C@H]([C@@H](C)CC)n3cc(CCCCCN)nn3)CC2)nc(N2CCN(C(=O)CCCCCCCCCCNC(=O)[C@H]([C@@H](C)CC)n3cc(CCCCN=C(N)N)nn3)CC2)n1 was read as STK33 inh 21, DYRK1A inh 29 and GSK3 alpha inh 21.
`COc1cccc2c1O/C(=N\O)C(C(=O)Nc1ccc(C)cc1)C2` (stereo not drawn) gave STK33 inh -2, GSK3B inh -5, DYRK1A inh -3, GSK3 alpha inh -2, AI-2 QS mod -89* and Rce1 inh inactive.
Screening CCOC(=O)C1CCCN(c2c(N3CCC(N4CCCCC4)CC3)c(=O)c2=O)C1 (stereo not drawn) returned STK33 inh 1, GSK3B inh 11, DYRK1A inh -2, GSK3 alpha inh -1, AI-2 QS mod 27 and Rce1 inh inactive.
For CN(C)C(=O)COc1ccc2ccc(=O)oc2c1 the results were STK33 inh -1, GSK3B inh -2, DYRK1A inh 2, GSK3 alpha inh -1, AI-2 QS mod 14 and Rce1 inh active.
`Cc1cccc(-c2oc3ccccc3c2C#CCCO)c1` gave STK33 inh -2, GSK3B inh -1, DYRK1A inh 13, GSK3 alpha inh -1, AI-2 QS mod 7 and Rce1 inh active.
